# Experimental data taken from paper PMC10213863 (Cell Reports Medicine, 2023).
# Key:
# Assay type in all cases: cell-based
# [1] = tested on: mouse blood; test: Cell viability in mouse blood; details: up to 10 μM
# In short: (§1)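 Fresh human blood or 129/Sv mouse blood was taken into citrate and diluted 1:1 with RPMI1640. It was pre-incubated 30 min at 37°C, 5% CO2 with increasing concentrations of test compound or 0.25% v/v DMSO (final). Blood was then stimulated with TLR agonists at doses from earlier work, or with R848 (3 μM), and cytokines were quantified. Viability was checked by ATPlite luminescence.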
# [2] = target: T1, TLR9 (Homo sapiens, UniProt Q9NR96); test: Isolated human pDC assay, ODN2216-driven IFN-α; details: fixed dose of MHV370
# T1 sequence (Q9NR96 26-1032): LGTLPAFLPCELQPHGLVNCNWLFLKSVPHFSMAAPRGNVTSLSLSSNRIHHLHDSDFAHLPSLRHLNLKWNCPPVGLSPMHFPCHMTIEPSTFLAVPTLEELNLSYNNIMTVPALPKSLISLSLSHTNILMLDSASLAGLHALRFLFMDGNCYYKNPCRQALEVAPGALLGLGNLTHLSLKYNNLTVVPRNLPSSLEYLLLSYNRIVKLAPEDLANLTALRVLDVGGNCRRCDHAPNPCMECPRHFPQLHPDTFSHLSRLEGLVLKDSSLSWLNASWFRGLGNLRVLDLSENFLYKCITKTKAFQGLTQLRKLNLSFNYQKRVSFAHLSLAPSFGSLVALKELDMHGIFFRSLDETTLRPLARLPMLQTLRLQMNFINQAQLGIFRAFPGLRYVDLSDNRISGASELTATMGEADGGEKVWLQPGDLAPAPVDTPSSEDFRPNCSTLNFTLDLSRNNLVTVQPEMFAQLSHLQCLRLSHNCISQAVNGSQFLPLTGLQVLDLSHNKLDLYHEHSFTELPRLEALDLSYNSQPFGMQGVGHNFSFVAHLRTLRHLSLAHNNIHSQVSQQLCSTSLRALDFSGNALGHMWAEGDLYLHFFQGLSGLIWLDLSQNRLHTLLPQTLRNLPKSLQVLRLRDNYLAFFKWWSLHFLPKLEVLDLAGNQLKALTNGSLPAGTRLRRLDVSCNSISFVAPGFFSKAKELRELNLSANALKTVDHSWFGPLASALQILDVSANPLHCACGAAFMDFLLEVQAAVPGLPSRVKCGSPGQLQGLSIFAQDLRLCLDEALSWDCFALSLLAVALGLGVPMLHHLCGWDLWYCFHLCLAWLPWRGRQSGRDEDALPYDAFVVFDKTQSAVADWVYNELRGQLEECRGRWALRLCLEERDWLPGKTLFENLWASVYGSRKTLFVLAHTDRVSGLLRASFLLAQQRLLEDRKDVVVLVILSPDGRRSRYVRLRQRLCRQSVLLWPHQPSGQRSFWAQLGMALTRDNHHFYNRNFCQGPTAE
# In short: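 pDCs were negatively enriched from PBMCs and resuspended in RPMI1640 with 10 ng/mL recombinant human IL-3. They were pre-treated 30 min with test compound or 0.25% v/v DMSO. Stimulation was 20 h at 37°C, 5% CO2 with ssRNA40 (10 μg/mL plus 25 μg/mL DOTAP) or ODN2216 (0.3 μM). IFN-α in supernatants was read by AlphaLisa; viability by CellTiter-Glo.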
# [3] = target: T2, TLR8 (Homo sapiens, UniProt Q9NR97); test: Human PBMC assay, ssRNA-induced TNF
# T2 sequence (Q9NR97 27-1041): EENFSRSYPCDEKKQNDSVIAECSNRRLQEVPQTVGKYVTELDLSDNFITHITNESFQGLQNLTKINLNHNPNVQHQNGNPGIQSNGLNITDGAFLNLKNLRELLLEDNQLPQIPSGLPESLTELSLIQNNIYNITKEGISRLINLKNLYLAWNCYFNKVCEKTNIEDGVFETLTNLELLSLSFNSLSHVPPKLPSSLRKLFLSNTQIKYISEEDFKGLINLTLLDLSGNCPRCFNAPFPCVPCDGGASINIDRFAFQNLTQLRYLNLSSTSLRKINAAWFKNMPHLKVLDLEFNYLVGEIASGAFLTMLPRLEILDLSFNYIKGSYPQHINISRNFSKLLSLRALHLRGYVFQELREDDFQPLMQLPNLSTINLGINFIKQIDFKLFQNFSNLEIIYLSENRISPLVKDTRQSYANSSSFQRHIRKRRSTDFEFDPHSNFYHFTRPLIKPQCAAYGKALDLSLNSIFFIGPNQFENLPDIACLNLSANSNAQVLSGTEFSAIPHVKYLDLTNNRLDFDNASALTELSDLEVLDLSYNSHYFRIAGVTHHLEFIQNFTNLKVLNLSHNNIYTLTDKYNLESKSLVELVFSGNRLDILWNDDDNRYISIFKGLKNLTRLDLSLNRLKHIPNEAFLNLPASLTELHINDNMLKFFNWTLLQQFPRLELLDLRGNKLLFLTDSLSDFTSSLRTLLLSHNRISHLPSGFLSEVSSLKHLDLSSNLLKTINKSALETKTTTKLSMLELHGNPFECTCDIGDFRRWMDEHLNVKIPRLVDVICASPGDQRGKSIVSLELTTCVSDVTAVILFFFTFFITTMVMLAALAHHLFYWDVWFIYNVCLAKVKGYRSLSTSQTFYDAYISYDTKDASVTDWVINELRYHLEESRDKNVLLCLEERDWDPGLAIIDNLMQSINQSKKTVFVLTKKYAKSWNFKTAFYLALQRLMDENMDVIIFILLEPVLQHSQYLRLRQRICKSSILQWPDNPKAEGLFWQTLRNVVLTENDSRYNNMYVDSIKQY
# In short: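 Human PBMCs were pre-incubated 30 min with test compound, then stimulated with the respective TLR or IL-1R agonist at doses from earlier work. Cytokines in supernatants were quantified by immunoassay. Viability across the dose range was checked by CellTiter-Glo.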
# [4] = target: T2, TLR8; test: Human whole blood assay, ssRNA-TNF
# In short: as §1
# [5] = target: TLR4 (Mus musculus, UniProt Q9QUK6); test: Murine whole blood assay, TLR4 activation; details: up to 10 μM, data not shown, n = 4
# In short: as §1
# [6] = target: T2, TLR8; test: Human neutrophil ROS production, TL8-506 stimulation
# In short: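 Cells were pre-treated 30 min with increasing concentrations of test compound or 0.1% v/v DMSO. They were then stimulated 30 min at 37°C, 5% CO2 with TL8-506 or PMA (50 ng/mL). ROS was detected with 2 μM dihydrorhodamine for 15 min at 37°C and read by flow cytometry. Signals were normalized to vehicle; viability was checked by CellTiter-Glo.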
# TLR4, sequence (Q9QUK6 26-835): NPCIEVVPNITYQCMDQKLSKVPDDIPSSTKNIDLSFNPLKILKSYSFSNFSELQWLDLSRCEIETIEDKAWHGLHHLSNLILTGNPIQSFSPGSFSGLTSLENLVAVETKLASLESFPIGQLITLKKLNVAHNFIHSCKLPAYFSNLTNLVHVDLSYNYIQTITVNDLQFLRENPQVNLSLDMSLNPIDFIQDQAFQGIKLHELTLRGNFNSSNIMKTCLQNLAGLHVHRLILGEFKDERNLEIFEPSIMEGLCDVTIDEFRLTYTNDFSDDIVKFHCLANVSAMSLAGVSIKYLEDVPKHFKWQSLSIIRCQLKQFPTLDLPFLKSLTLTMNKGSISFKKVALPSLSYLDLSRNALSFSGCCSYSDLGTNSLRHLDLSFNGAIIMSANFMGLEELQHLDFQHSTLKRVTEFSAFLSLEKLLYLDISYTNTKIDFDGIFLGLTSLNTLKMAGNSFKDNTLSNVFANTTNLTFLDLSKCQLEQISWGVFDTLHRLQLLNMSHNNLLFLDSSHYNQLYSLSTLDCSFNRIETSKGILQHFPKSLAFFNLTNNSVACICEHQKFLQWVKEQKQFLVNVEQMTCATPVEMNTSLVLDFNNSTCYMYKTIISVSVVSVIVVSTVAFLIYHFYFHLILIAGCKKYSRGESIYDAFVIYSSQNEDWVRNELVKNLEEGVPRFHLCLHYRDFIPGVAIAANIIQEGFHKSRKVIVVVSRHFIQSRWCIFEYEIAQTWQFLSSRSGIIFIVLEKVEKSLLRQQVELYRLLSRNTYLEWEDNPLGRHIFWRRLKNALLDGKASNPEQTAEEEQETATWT
# TLR4, sequence (Q9JHF9 19-160 partner): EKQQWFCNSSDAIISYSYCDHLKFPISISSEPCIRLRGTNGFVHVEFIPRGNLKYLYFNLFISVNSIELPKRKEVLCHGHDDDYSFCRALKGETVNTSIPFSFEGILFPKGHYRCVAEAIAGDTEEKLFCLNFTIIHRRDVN
compound,measurement,setting,value
"Cc1cc(N2CCc3c(c(C)nn3CC34CCC(NC(=O)[C@@H]5COCCN5)(CC3)CC4)C2)c2cnn(C)c2n1 [MHV370, (S)-N-(4-((5-(1,6-dimethyl-1H-pyrazolo[3,4-b]pyridin-4-yl)-3-methyl-4,5,6,7-tetrahydro-1H-pyrazolo[4,3-c]pyridin-1-yl)methyl)bicyclo[2.2.2]octan-1-yl)morpholine-3-carboxamide]",effect on cell viability,[1],did not show
same,ODN2216/TLR9-dependent IFN-α secretion from pDCs,[2],did not block
same,IC50,[3],70 ± 7.4 nM
same,IC50,[4],31 ± 4.4 nM
same,functional inhibition of TLR4,[5],did not show functional inhibition
same,IC50,[6],5.2 ± 1.5 nM
